Results collected from several papers.
Compare with care: the assays were run in different laboratories.
Target: Serine/threonine-protein kinase BRSK1 (BRSK1, Homo sapiens, UniProt Q8TDC3)
Residues used in one study (Q8TDC3 1-778): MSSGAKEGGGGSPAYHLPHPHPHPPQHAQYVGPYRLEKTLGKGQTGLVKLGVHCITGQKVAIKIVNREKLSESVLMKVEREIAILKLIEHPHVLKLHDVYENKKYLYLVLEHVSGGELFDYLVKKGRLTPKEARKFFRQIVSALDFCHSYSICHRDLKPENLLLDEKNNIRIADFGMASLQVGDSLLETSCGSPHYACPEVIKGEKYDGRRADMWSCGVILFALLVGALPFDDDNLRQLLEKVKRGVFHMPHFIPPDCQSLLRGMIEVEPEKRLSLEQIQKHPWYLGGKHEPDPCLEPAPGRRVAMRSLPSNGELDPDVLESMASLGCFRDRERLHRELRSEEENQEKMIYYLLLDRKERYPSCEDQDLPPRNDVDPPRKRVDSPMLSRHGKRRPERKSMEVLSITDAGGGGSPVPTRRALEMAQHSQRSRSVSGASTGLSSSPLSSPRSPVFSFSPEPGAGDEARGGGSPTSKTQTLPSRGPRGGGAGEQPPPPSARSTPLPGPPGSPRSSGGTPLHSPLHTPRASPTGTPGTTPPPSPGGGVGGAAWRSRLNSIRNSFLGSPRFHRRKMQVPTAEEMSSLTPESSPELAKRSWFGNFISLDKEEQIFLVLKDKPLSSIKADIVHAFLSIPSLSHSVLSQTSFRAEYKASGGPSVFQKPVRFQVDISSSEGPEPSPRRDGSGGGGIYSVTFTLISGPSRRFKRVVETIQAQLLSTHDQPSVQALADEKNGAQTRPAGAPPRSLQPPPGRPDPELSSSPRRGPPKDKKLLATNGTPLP

For `C1=C/COCc2cc(ccc2OCCN2CCCC2)Nc2nccc(n2)-c2cccc(c2)COC/1`, the remaining binding was 99% (binding; 0.1 µM).
`CCCCC(=O)Nc1ccc(-c2ccc3ncn(CCC)c(=O)c3c2)cn1` has a remaining binding of 100% (binding, competition with immobilised ligand; 0.5 µM).
The inhibition of `C=CC(=O)N1CCC([C@@H]2CCNc3c(C(N)=O)c(-c4ccc(Oc5ccccc5)cc4)nn32)CC1` is reported as 0% (enzyme activity, inhibitor; 1 µM).
`Cc1ccc(NC(=O)c2ccnc(C(F)(F)F)c2)cc1-c1cc(OCCO)nc(N2CCOCC2)c1` has a remaining binding of 93% (binding; 1 µM).
The inhibition of `C#Cc1cc(-c2cc(Nc3nc(N[C@@H](C)c4ccc(F)cn4)ncc3Cl)n[nH]2)ccc1C=O` is reported as 10.3% (enzyme activity, inhibitor; 0.2 µM).
`COc1ccc2[nH]c3c4[nH]c5ccc(OC)cc5c4c4c(c3c2c1)C(=O)NC4=O` gave a remaining binding of 10% (binding; 1 µM).
With `CO[C@@H]1[C@H](N(C)C(=O)c2ccccc2)C[C@H]2O[C@]1(C)n1c3ccccc3c3c4c(c5c6ccccc6n2c5c31)C(=O)NC4` the inhibition was 48% (enzyme activity, inhibitor; 1 µM).
`COc1ccc2oc(-c3ccc4nc(N)oc4c3)c/c(=N\c3ccccc3NC(=O)CCN)c2c1` gave a remaining binding of 103% (binding; 1 µM).
